Bioassay records (PubChem BioAssay)
The list is not random: actives were taken first. Their share in the collection is about 2.9%.
M1 ag parental: nonselective activator or artifact in parental CHO-K1 cells | Fluo-8 calcium fluorescence; scaled to maximal ATP response, vehicle zero | activation, % at 3 µM | 360,000 tested, 0.48% active; in the data active = activation above about 15%;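 note: untransfected CHO-K1 host cells lacking M1 receptor as counterscreen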
OX1R antag-1: OX1R (human) antagonism | OX1R-expressing cells, FRET antagonist read-out | inhibition, % at 6.6 µM | 330,000 tested, 1.8% active | AID 485270; in the data active = inhibition mostly above about 38%, no sharp cut-off; inactive = mostly below about 40%
Target sequence (O43613 whole entry, looked up): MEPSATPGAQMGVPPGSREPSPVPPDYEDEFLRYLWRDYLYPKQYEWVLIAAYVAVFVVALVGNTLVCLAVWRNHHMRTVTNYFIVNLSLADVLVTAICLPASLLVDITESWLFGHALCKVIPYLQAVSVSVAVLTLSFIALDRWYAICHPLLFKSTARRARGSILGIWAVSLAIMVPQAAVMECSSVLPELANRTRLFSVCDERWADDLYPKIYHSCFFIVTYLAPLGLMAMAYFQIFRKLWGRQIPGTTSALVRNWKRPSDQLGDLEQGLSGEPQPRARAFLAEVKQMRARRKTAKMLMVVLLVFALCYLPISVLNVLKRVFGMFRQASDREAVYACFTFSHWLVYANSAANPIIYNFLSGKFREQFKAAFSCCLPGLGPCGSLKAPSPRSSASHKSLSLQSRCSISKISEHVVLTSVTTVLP
OX1R antag-2: blocks the human orexin 1 receptor; inhibition, % at 5 µM; 330,000 tested, 0.43% active; CHO/OX1R cells, Fluo-8 calcium fluorescence, orexin A; O43613;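 active = inhibition above its plate's threshold, mean inhibition of all tested compounds on the plate plus 3 SD, cut at about 37% in these data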
CHO parental Ca: counter-screen: ATP calcium response change in parental CHO cells | parental CHO-K1, ATP-induced calcium, Fluo-8 fluorescence | 330,000 tested, 0.63% active | inhibition, % at 5.6 µM;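 active = inhibition above that plate's mean sample inhibition plus 3 SD, cut at about 26% in these data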
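Material: Parental CHO cells | Reagent: ATP | Compound dosing: Single nominal dose of 5.6 µM per compound | Detection: Intracellular calcium via Fluo-8 no-wash fluorescent dye | Read-out: % inhibition of ATP-induced calcium mobilization | Benchmarks: Low control ATP plus DMSO, high control DMSO only | Replicates: Singlicate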
M1 PAM parental: M1 PAM counterscreen hit in parental CHO-K1 cells. ATP EC20, Fluo-8 calcium fluorescence; 0% at ATP EC20, 100% at ATP max. activation, % at 3 µM. 360,000 tested, 0.02% active. AID 602247;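 active = activation above the run cutoff, the mean activation of all test compounds plus 3 SD, cut at about 40% in these data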;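 note: peak over basal fluorescence ratio in a 140 s read after ATP addition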
CHO-K1 Ca antag: counter-screen for M1 antagonists: effect in parental CHO-K1 cells; ATP-induced calcium, Fluo-8 fluorescence; inhibition, % at 3 µM; 360,000 tested, 0.6% active; AID 602250;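 active = inhibition above a per-plate cutoff, the plate's mean sample inhibition plus 3 SD, cut at about 24% in these data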
A number is an active result; - = inactive; . = no result given.

SMILES	M1 ag parental	OX1R antag-1	OX1R antag-2	CHO parental Ca	M1 PAM parental	CHO-K1 Ca antag
Cc1ccc(S(=O)(=O)CCC(=O)Nc2cccc([N+](=O)[O-])c2)cc1	-	-	-	-	-	-
N/C(=N\OC(=O)CC1CCCCC1)c1ccncc1	17	-	-	-	-	-
CCCCOc1ccc(/C=N/NC(=S)Nc2cc(C)ccc2C)cc1	-	-	-	-	-	28
CCN(C(=O)CN1C(=O)S/C(=C\c2ccc(F)cc2)C1=O)C1CCS(=O)(=O)C1 (stereo not drawn)	-	41	-	-	-	-
COc1cccc(-c2cc3nc(Nc4ccc(OC)c(OC)c4)n(C)c(=O)c3s2)c1	-	.	.	.	-	-
Cc1nnc2ccc(Oc3ccc(-c4ccccc4)cc3)nn12	-	-	-	-	-	40
CCC1(c2ccc(F)cc2)NC(=O)N(CC(=O)Nc2ccccc2C)C1=O (stereo not drawn)	16	-	-	-	-	-
O=C(NCC1CCCO1)c1cccc(S(=O)(=O)Nc2ccccc2Cl)c1 (stereo not drawn)	-	.	.	.	-	-
CC(NC(=O)c1cc2c(=O)n3ccccc3nc2n(CC2CCCO2)c1=N)c1ccccc1 (stereo not drawn)	-	36.9	-	-	-	-
COc1ccc(C(=O)NCC(c2cccs2)N2CCc3ccccc32)cc1OC (stereo not drawn)	-	-	-	-	-	24
CC(O)CN(CC(C)O)c1ccc2c(c1)Cc1cc([N+](=O)[O-])ccc1-2 (stereo not drawn)	174	.	.	.	-	60
N=c1c(C(=O)NCc2ccco2)cc2c(=O)n3ccccc3nc2n1C1CCCC1	-	53.8	-	-	-	-
CCOC(=O)C1=C(C)Nc2ccccc2N=C1N	-	-	-	-	-	-
CCOC(=O)C1=CCN(S(=O)(=O)c2ccccc2Br)C1c1ccc(Cl)c(Cl)c1 (stereo not drawn)	-	.	.	.	-	29
CCc1nc2c(OCc3ccc4c(c3)OCO4)cccn2c1N(C=O)Cc1ccc(OC)cc1	-	.	.	.	-	-
CN(CC(=O)NNC(=O)Cc1ccccc1F)S(=O)(=O)c1ccc(Cl)cc1	-	-	-	-	-	-
O=S(=O)(c1cccc(Br)c1)N1CCN(c2ccnc3cc(Cl)ccc23)CC1	-	-	-	34.9	-	-
CC[C@]1(C(=O)OC)[C@H]2C(=O)N(C)C(=O)[C@H]2[C@H]2CN=C(SCc3ccc(C(=O)OC)cc3)N21	-	-	-	-	-	-
Cc1ccc(CNC(=O)C(=O)Nc2nccs2)cc1	-	-	-	-	-	-
CC(C)c1ccc(CN(C(=O)c2ccco2)C2CCS(=O)(=O)C2)cc1 (stereo not drawn)	-	-	-	-	-	-
CCOc1ccc2[nH]c(C(=O)N/N=C/c3ccccc3OC)cc2c1	-	-	-	-	-	-
CNC(=O)COC(=O)c1ccc2c(c1)S(=O)(=O)c1ccccc1C2=O	-	74.3	-	-	-	-
COc1ccc(Cl)cc1C(=O)CSc1nnnn1C1CCCCC1	-	52	-	52	-	-
CC1(C(=O)Nc2ccc3[nH]ncc3c2)CCN1C(=O)C1(c2ccccc2)CC1 (stereo not drawn)	-	.	.	.	-	-
O=C(O)Cc1ccc(S(=O)(=O)N2CCCC2)s1	-	-	-	-	-	-
SMILES	M1 ag parental	OX1R antag-1	OX1R antag-2	CHO parental Ca	M1 PAM parental	CHO-K1 Ca antag
COc1cccc(CN2CCN(Cc3cc4ccccc4[nH]3)CC2CCO)c1 (stereo not drawn)	-	-	-	-	-	-
O=C1c2ccccc2C(=O)c2c1ncn2-c1ccccc1	-	64	-	-	-	-
CCOc1ccccc1OCC(=O)OCC(=O)c1c(N)n(CC(C)C)c(=O)n(C)c1=O	17	-	-	-	-	-
O=C(Nc1ccccc1NS(=O)(=O)c1ccc(F)cc1)C1CCCC1	-	63	-	-	-	-
Nc1[nH]c(C(=O)c2ccccc2)c(-c2ccc(F)cc2)c1C(=O)NCc1ccccc1	-	.	.	.	-	-
COC(=O)c1cc(NC(=O)CSC2=NCCS2)cc(C(=O)OC)c1	-	-	-	-	-	-
CCN(CC)c1ccc(-n2cc3c(=O)n(C)c(=O)n(C)c3c2)cc1	-	74	-	-	-	-
Cc1c(C(=O)OCC(=O)Nc2ccc(N3CCOCC3)cc2)oc2ccccc12	-	-	-	-	-	-
COc1ccc(N(C(C)=O)c2nc3ccccc3[nH]2)cc1	-	-	-	-	-	-
CCN1C(=C2C(=O)c3ccccc3C2=O)C=Cc2ccccc21	-	62	-	-	-	-
CCOC(=O)N1CCN(C(=O)c2c[nH]c3ccc(S(=O)(=O)N(C)c4cccc(C)c4)cc3c2=O)CC1	-	-	-	-	-	-
O=C(N/N=C/c1cccc([N+](=O)[O-])c1)c1cccc2cc[nH]c12	-	-	-	-	-	-
Cc1cc(C)c(C(=O)CSc2n[nH]c(-c3ccncc3)n2)c(C)c1	18.3	-	-	-	-	-
C=C(C)C(O)CC/C(C)=C/Cc1c(O)ccc(C(=O)/C=C/c2ccc(O)cc2)c1O (stereo not drawn)	-	-	-	31	-	-
COc1ccc(C(=O)CSC2=NS(=O)(=O)c3cc(Cl)ccc3N2)cc1	-	62	-	-	-	-
CCOC(=O)C1=C(C)N(C[C@@H]2CC[C@@H](Cc3ccc(-c4ccccc4)cc3)O2)C(=O)NC1c1ccc(-c2ccccc2)cc1 (stereo partly drawn)	-	-	-	-	-	-
O=C(Nc1ccccc1)OCCCCCOC(=O)Nc1ccccc1	-	-	-	-	-	26
O=C(O)c1cc2[nH]c3c(c2cc1Cl)CCCC3	-	-	-	-	-	-
O=[N+]([O-])c1ccc(NC(=S)NCc2ccc(F)cc2)cc1	-	-	-	74	-	24
Cc1c(Cl)cccc1NC(=O)N1CCCC1	-	-	-	-	-	-
COCCCn1c(=N)c(C(=O)NC2CCCCC2)cc2c(=O)n3ccccc3nc21	-	75.5	-	-	-	-
CCCn1c(N)c(C(=O)COC(=O)CCS(=O)(=O)c2ccc(C)cc2)c(=O)[nH]c1=O	-	-	-	-	-	-
COc1ccc(-c2cc(-c3ccccc3O)[nH]n2)cc1OC	-	-	-	-	-	25.1
COC(=O)[C@H](Cc1ccccc1)N1C/C=C\COc2c(Cl)cc(Cl)cc2S1(=O)=O	-	31.8	-	-	-	-
CCOC(=O)N1CCN(c2cc(C)c(C(C)=O)cc2F)CC1	-	-	-	-	-	-
CS(=O)(=O)N(Cc1ccccc1Cl)c1ccc(C(=O)N2CCCC2)cc1	-	-	-	-	-	-
